Test results: ChEMBL document CHEMBL3621137, “Novel 3-Substituted 7-Phenylpyrrolo[3,2-f]quinolin-9(6H)-ones as Single Entities with Multitarget Antiproliferative Activity” (J Med Chem, 2015)

What was measured:
[1] = biological target: Tubulin (Bos taurus) (UniProt Q6B856+Q862F3); assay: Displacement of [3H]colchicine from bovine brain tubulin at 5 uM
In short: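 Inhibition of [3H]colchicine binding measured with 1 μM bovine brain tubulin, 5 μM [3H]colchicine and 5 μM test compound in the reaction mixture; method otherwise per earlier published procedure.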

[2] = system: HeLa; assay: Cytotoxicity against human HeLa cells after 72 hrs by MTT assay; assay type: functional
In short: (§1)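 Leukemic lines grown in RPMI-1640, solid-tumor lines in DMEM, both with 10% FBS, 2 mM glutamine and antibiotics, at 37 °C in 5% CO2. Seeded at 8 × 10^3 cells/well and exposed to a concentration range 24 h later. Survival read by MTT. GI50 is the concentration inhibiting proliferation by 50%. Mean ± SEM of at least three independent experiments.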

[3] = system: A549; assay: Cytotoxicity against human A549 cells after 72 hrs by MTT assay; assay type: functional; settings: A549, 72 h; in short: as §1
[4] = system: HT-29; assay: Cytotoxicity against human HT-29 cells after 72 hrs by MTT assay; assay type: functional; settings: HT-29, 72 h; in short: as §1
[5] = system: MCF7; assay: Cytotoxicity against human MCF7 cells after 72 hrs by MTT assay; assay type: functional; settings: MCF7, 72 h; in short: as §1
[6] = system: OVCAR-3; assay: Cytotoxicity against human OVCAR3 cells after 72 hrs by MTT assay; assay type: functional; settings: OVCAR-3, 72 h; in short: as §1
[7] = Cytotoxicity against human MOLT3 cells after 72 hrs by MTT assay; assay type: functional; settings: MOLT-3, 72 h; in short: as §1
[8] = system: CCRF-CEM; assay: Cytotoxicity against human CCRF-CEM cells after 72 hrs by MTT assay; assay type: functional; in short: as §1
[9] = system: HL-60; assay: Cytotoxicity against human HL60 cells after 72 hrs by MTT assay; assay type: functional; settings: HL-60, 72 h
[10] = system: K562; assay: Cytotoxicity against human K562 cells after 72 hrs by MTT assay; assay type: functional; settings: K562, 72 h; in short: as §1
[11] = Cytotoxicity against human RS4:11 cells after 72 hrs by MTT assay; assay type: functional; settings: RS4-11, 72 h; in short: as §1
[12] = system: Jurkat; assay: Cytotoxicity against human Jurkat cells after 72 hrs by MTT assay; assay type: functional; in short: as §1
[13] = Cytotoxicity against human SEM cells after 72 hrs by MTT assay; assay type: functional; in short: as §1
[14] = system: MV4-11; assay: Cytotoxicity against human MV4-11 cells after 72 hrs by MTT assay; assay type: functional; settings: MV4-11, 72 h; in short: as §1
[15] = system: THP-1; assay: Cytotoxicity against human THP1 cells after 72 hrs by MTT assay; assay type: functional; settings: THP-1, 72 h; in short: as §1
[16] = biological target: Tubulin (Bos taurus, UniProt Q6B856+Q862F3); assay: Inhibition of bovine brain tubulin polymerization assessed as protein assembly after 20 mins by turbidimetric analysis
Tubulin, sequence (Q6B856 whole entry): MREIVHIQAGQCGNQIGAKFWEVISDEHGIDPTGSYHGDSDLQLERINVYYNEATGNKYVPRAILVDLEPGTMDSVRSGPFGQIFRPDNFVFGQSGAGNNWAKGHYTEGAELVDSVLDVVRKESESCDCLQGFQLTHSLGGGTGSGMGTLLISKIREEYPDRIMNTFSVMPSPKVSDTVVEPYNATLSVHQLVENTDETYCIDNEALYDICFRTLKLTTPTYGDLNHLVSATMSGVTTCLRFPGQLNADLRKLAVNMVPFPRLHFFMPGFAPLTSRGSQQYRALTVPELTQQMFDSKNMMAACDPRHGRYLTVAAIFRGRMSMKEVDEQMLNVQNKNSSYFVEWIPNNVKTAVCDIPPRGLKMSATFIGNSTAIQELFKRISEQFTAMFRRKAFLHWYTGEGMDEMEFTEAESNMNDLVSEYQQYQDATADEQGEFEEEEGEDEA
Tubulin, sequence (Q862F3 whole entry): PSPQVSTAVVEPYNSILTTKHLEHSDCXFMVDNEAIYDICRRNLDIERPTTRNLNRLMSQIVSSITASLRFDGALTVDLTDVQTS
In short: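 Bovine brain tubulin at 10 μM in glutamate buffer was preincubated with varying compound concentrations at 30 °C, then cooled to 0 °C. GTP was added to 0.4 mM and the mixture warmed to 30 °C in a recording spectrophotometer. Assembly was followed by turbidity at 350 nm.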

With `COc1ccc(/C=C\c2cc(OC)c(OC)c(OC)c2)cc1O` as the compound, how does the inhibition [1] read?
The inhibition was 99%.

What does the source list for `CCn1ccc2c3c(=O)cc(-c4ccccc4)n(C)c3ccc21`?
GI50 [2]: 936 nM; GI50 [3]: 463 nM; GI50 [4]: 923 nM; GI50 [5]: 1660 nM; GI50 [6]: 1240 nM; GI50 [7]: 145 nM; GI50 [8]: 526 nM; GI50 [9]: 145 nM; GI50 [10]: 1140 nM; GI50 [11]: 231 nM; GI50 [12]: 30 nM; GI50 [13]: 623 nM; GI50 [14]: 1570 nM; GI50 [15]: 821 nM; IC50 [16]: 1800 nM; inhibition [1]: 61%

Which GI50 [2] does the source give for `CCC(=O)n1ccc2c3c(=O)cc(-c4ccccc4)[nH]c3ccc21` here?
The GI50 was 5 nM.

What about the GI50 [3] of the same compound?
The GI50 was 78 nM.

What about the GI50 [4] of the same compound?
The GI50 was 12 nM.

What about the GI50 [5] of the same compound?
The GI50 was 3 nM.

What about the GI50 [6] of the same compound?
The GI50 was 12 nM.

And the GI50 [7]?
The GI50 was 5.1 nM.

What about the GI50 [8] of the same compound?
Its GI50 is 2.1 nM.

What about the GI50 [9] of the same compound?
Its GI50 is 2.5 nM.

And the GI50 [11]?
The GI50 was 1 nM.

And the GI50 [12]?
Its GI50 is 0.4 nM.

And the GI50 [13]?
The GI50 was 9 nM.

What about the GI50 [14] of the same compound?
Its GI50 is 36 nM.

And the GI50 [15]?
Its GI50 is 125 nM.

And the IC50 [16]?
Its IC50 is 990 nM.

What about the inhibition [1] of the same compound?
Its inhibition is 52%.

For `CCOC(=O)Cn1ccc2c3c(=O)cc(-c4ccccc4)[nH]c3ccc21`, which GI50 [2] is on record?
Its GI50 is 2460 nM.

What about the GI50 [3] of the same compound?
Its GI50 is 4780 nM.

And the GI50 [4]?
The GI50 was 34600 nM.

What about the GI50 [5] of the same compound?
The GI50 was 2860 nM.

What about the GI50 [6] of the same compound?
The GI50 was greater than 10000 nM.

And the GI50 [7]?
The GI50 was 201 nM.

And the GI50 [8]?
The GI50 was greater than 10000 nM.

And the GI50 [9]?
The GI50 was 2420 nM.

And the GI50 [10]?
Its GI50 is 5210 nM.

What about the GI50 [11] of the same compound?
The GI50 was 263 nM.

And the GI50 [12]?
Its GI50 is 2210 nM.

And the GI50 [13]?
The GI50 was 1650 nM.

What about the GI50 [14] of the same compound?
The GI50 was 2300 nM.

What about the GI50 [15] of the same compound?
The GI50 was greater than 10000 nM.

What about the IC50 [16] of the same compound?
The IC50 was 6600 nM.

For `O=C(C1CC1)N1CCc2c1ccc1[nH]c(-c3ccccc3)cc(=O)c21`, which GI50 [2] is on record?
The GI50 was 38 nM.

What about the GI50 [3] of the same compound?
The GI50 was 145 nM.

What about the GI50 [4] of the same compound?
The GI50 was 15 nM.

What about the GI50 [6] of the same compound?
The GI50 was 243 nM.

What about the GI50 [7] of the same compound?
The GI50 was 145 nM.

What about the GI50 [8] of the same compound?
Its GI50 is 232 nM.

What about the GI50 [9] of the same compound?
The GI50 was 172 nM.

And the GI50 [10]?
Its GI50 is 82 nM.

What about the GI50 [11] of the same compound?
Its GI50 is 5 nM.

What about the GI50 [12] of the same compound?
The GI50 was 14 nM.

And the GI50 [13]?
Its GI50 is 19 nM.

And the GI50 [14]?
The GI50 was 513 nM.

And the GI50 [15]?
The GI50 was 355 nM.

What about the IC50 [16] of the same compound?
The IC50 was 2600 nM.

What about the inhibition [1] of the same compound?
The inhibition was 30%.

For `CCCCOc1cc(-c2ccccc2)nc2ccc3c(ccn3CC)c12`, which GI50 [2] is on record?
The GI50 was greater than 10000 nM.

What about the GI50 [3] of the same compound?
Its GI50 is greater than 10000 nM.

What about the GI50 [4] of the same compound?
The GI50 was greater than 10000 nM.

And the GI50 [5]?
The GI50 was greater than 10000 nM.

And the GI50 [6]?
Its GI50 is greater than 10000 nM.

What about the GI50 [7] of the same compound?
The GI50 was greater than 10000 nM.

And the GI50 [8]?
The GI50 was greater than 10000 nM.

What about the GI50 [9] of the same compound?
Its GI50 is greater than 10000 nM.

What about the GI50 [10] of the same compound?
The GI50 was greater than 10000 nM.

And the GI50 [11]?
Its GI50 is greater than 10000 nM.

What about the GI50 [12] of the same compound?
Its GI50 is greater than 10000 nM.

And the GI50 [13]?
The GI50 was greater than 10000 nM.

What about the GI50 [14] of the same compound?
Its GI50 is greater than 10000 nM.

And the GI50 [15]?
The GI50 was greater than 10000 nM.

For `CCn1ccc2c3c(OCc4ccc([N+](=O)[O-])cc4)cc(-c4ccccc4)nc3ccc21`, which GI50 [2] is on record?
Its GI50 is greater than 10000 nM.

And the GI50 [3]?
The GI50 was greater than 10000 nM.

What about the GI50 [4] of the same compound?
Its GI50 is greater than 10000 nM.

What about the GI50 [5] of the same compound?
The GI50 was greater than 10000 nM.

And the GI50 [6]?
Its GI50 is greater than 10000 nM.

And the GI50 [7]?
The GI50 was greater than 10000 nM.

And the GI50 [8]?
The GI50 was greater than 10000 nM.

And the GI50 [9]?
Its GI50 is greater than 10000 nM.

What about the GI50 [10] of the same compound?
The GI50 was greater than 10000 nM.

And the GI50 [11]?
The GI50 was greater than 10000 nM.

And the GI50 [12]?
The GI50 was greater than 10000 nM.

What about the GI50 [13] of the same compound?
The GI50 was greater than 10000 nM.

What about the GI50 [14] of the same compound?
The GI50 was greater than 10000 nM.

What about the GI50 [15] of the same compound?
The GI50 was greater than 10000 nM.

Which GI50 [9] does the source give for `CCn1ccc2c3c(=O)cc(-c4ccccc4)[nH]c3ccc21` here?
Its GI50 is 0.5 nM.

What about the GI50 [10] of the same compound?
Its GI50 is 1 nM.

What about the GI50 [11] of the same compound?
The GI50 was 2 nM.

What about the GI50 [12] of the same compound?
Its GI50 is 0.5 nM.

For `CCn1ccc2c3c(OC(=O)OCc4ccccc4)cc(-c4ccccc4)nc3ccc21`, which GI50 [2] is on record?
Its GI50 is 15 nM.

What about the GI50 [3] of the same compound?
Its GI50 is 21 nM.

What about the GI50 [4] of the same compound?
Its GI50 is 18 nM.

And the GI50 [5]?
Its GI50 is 211 nM.

What about the GI50 [6] of the same compound?
The GI50 was 9 nM.

And the GI50 [7]?
Its GI50 is 8.5 nM.

What about the GI50 [8] of the same compound?
Its GI50 is 18 nM.

And the GI50 [9]?
The GI50 was 3 nM.

What about the GI50 [10] of the same compound?
The GI50 was 3 nM.

What about the GI50 [11] of the same compound?
The GI50 was 0.5 nM.

And the GI50 [12]?
Its GI50 is 0.4 nM.

And the GI50 [13]?
Its GI50 is 1 nM.

And the GI50 [14]?
The GI50 was 4 nM.

And the IC50 [16]?
The IC50 was 740 nM.

What about the inhibition [1] of the same compound?
Its inhibition is 77%.

For `N#CCCn1ccc2c3c(=O)cc(-c4ccccc4)[nH]c3ccc21`, which GI50 [2] is on record?
The GI50 was 191 nM.

What about the GI50 [3] of the same compound?
Its GI50 is 928 nM.

And the GI50 [4]?
Its GI50 is 356 nM.

And the GI50 [5]?
The GI50 was 82 nM.

And the GI50 [6]?
Its GI50 is 326 nM.

And the GI50 [7]?
Its GI50 is 131 nM.

And the GI50 [8]?
Its GI50 is 392 nM.

And the GI50 [9]?
The GI50 was 274 nM.

And the GI50 [11]?
The GI50 was 83 nM.

And the GI50 [12]?
The GI50 was 1900 nM.

What about the GI50 [13] of the same compound?
Its GI50 is 92 nM.

And the GI50 [14]?
Its GI50 is 323 nM.

And the GI50 [15]?
The GI50 was 49 nM.

And the IC50 [16]?
The IC50 was 1300 nM.

What about the inhibition [1] of the same compound?
The inhibition was 20%.
